Two compounds from ChEMBL document CHEMBL5543129, “Peptide Inhibitor Targeting the Extraterminal Domain in BRD4 Potently Suppresses Breast Cancer Both In Vitro and In Vivo” (J Med Chem, 2024) can be followed below.

Activity calls are given as the source filed them. The rule behind the calls is not given here. Square brackets hold non-standard residues; d marks the D form. Peptide text beside a SMILES is read from it. Hyp = O=C(O)[C@@H]1C[C@@H](O)CN1; Ahx = NCCCCCC(=O)O

In data set [1] the test system is MDA-MB-231. As to the kind of experiment: Inhibition of colony formation in human MDA-MB-231 cells at 10 uM incubated for 2 weeks in presence of 5 uM JQ1 by crystal violet staining based assay. It counts as functional, cell-based. In outline: (§1)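 Cells are seeded at 1 × 10^3/well and treated with peptide (10 μM) for 2 weeks, alone or with JQ1 5 μM, iJMJD6 10 μM, ICI 2.5 μM, or tamoxifen 3 μM (tamoxifen-resistant lines). Colonies are stained with crystal violet, dissolved in 10% acetic acid, and read at 590 nm. Three biological repeats.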

Data set [2] deals with MCF7. As to the kind of experiment: Downregulation of […] gene expression in human MCF7 cells at 10 uM incubated for 6 hrs by RT-qPCR analysis. The format is functional, cell-based. Put shortly:
(§2)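 Cells treated with peptide (10 μM) for 6 h; c-Myc, N-myc and CCND1 mRNA measured by RT-qPCR. Three biological repeats.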
On the technique in general: Real-time PCR tracks product formation cycle by cycle.

Data set [3] in a line: Downregulation of CCND1 protein expression in BALB/c mouse tumor xenografted with human MCF7 cells assessed as fold change in remaining CCND1 level at 25 mg/kg, ip administered every 2 days by immunoblotting analysis. The format is functional. Put shortly: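 Tumours taken from xenograft mice dosed with peptide at 25 mg/kg ip every 2 days. […] Three repeats.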
(Xenograft models place foreign cells or tissue in a host animal.)

A short description of data set [4]: Toxicity in BALB/c mouse xenografted with human MCF7 cells assessed as change in body weight at 2.5 mg/kg, ip administered every 2 days in presence of 12.5 mg/kg fulvestrant. As to conditions: in vivo, 48 h. It counts as organism-based.
The nature of data set [5]: Toxicity in BALB/c mouse xenografted with human MCF7 cells assessed as change in kidney morphology at 12.5 mg/kg, ip administered every 2 days in presence of 50 mg/kg JQ1. The format is organism-based. As to conditions: in vivo, 48 h.
The nature of data set [6]: Toxicity in BALB/c mouse xenografted with human MDA-MB-231 cells assessed as change in spleen morphology at 12.5 mg/kg, ip administered every 2 days in presence of 50 mg/kg JQ1. It counts as organism-based. As to conditions: in vivo, 48 h. In outline: (§3)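 Female BALB/c nude mice (4–6 weeks) carried sc MDA-MB-231 xenografts (5 × 10^6 cells) and were randomized at about 50 mm3. Peptide (12.5 mg/kg ip in saline) and JQ1 (50 mg/kg ip, DMSO/10% HPBCD 1:10) were given every 2 days, alone or combined. Body weight was recorded, and heart, liver, spleen, lung and kidney morphology and weight were assessed.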

The nature of data set [7]: Toxicity in BALB/c mouse xenografted with human MCF7 cells assessed as change in lung weight at 12.5 mg/kg, ip administered every 2 days in presence of 50 mg/kg JQ1. It counts as organism-based. Conditions: in vivo, 48 h.
Data set [8] can be described thus: Downregulation of JMJD6 protein expression in human MDA-MB-231 cells assessed as fold change in remaining JMJD6 level at 10 uM incubated for 24 hrs by immunoblotting analysis (reference value: 1). It counts as functional. In outline:
(§4)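 Cells treated with peptide (10 μM) for 24 h. Lysates in Tris/NaCl/EDTA/1% Triton X-100, run on 10% SDS-PAGE and immunoblotted with ECL detection. β-actin as loading control. Three repeats, quantified against untreated cells.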
(In western blotting, separated proteins are transferred to a membrane and probed.)

The nature of data set [9]: Toxicity in BALB/c mouse xenografted with human MDA-MB-231 cells assessed as change in spleen weight at 12.5 mg/kg, ip administered every 2 days in presence of 50 mg/kg JQ1. It counts as organism-based. Conditions: in vivo, 48 h. In outline:
as §3

The nature of data set [10]: Downregulation of […] protein expression in human MCF7 cells assessed as fold change in remaining c-Myc level at 10 uM incubated for 24 hrs by immunoblotting analysis (reference value: 1). It counts as functional. Put shortly: as §4
Data set [11] is described as follows: Toxicity in BALB/c mouse xenografted with human MDA-MB-231 cells assessed as change in lung morphology at 12.5 mg/kg, ip administered every 2 days in presence of 50 mg/kg JQ1. The format is organism-based. As to conditions: in vivo, 48 h. In outline: as §3
For data set [12], the system named is MDA-MB-231. The data set can be described thus: Inhibition of colony formation in human MDA-MB-231 cells at 10 uM incubated for 2 weeks in presence of JMJD6 inhibitor by crystal violet staining based assay. It counts as functional, cell-based. Put shortly:
as §1

Data set [13] has as its system MCF7. The data set can be described thus: Antitumor activity against human MCF7 cells xenografted in BALB/c nude mouse assessed as reduction in tumor weight at 12.5 mg/kg, ip administered every 2 days in presence of 2.5 mg/kg fulvestrant. It counts as functional, organism-based. Put shortly: (§5)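 MCF7 xenografts in female BALB/c nude mice on E2 (10^-2 M, every 2 days), randomised at ~50 mm3. Peptide 12.5 mg/kg ip every 2 days with fulvestrant 2.5 mg/kg sc (DMSO/corn oil 1:10) every 6 days. Caliper volume (1/2 × L × W²); tumours weighed at the end.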

Data set [14] deals with MCF7. As to the kind of experiment: Inhibition of colony formation in human MCF7 cells at 10 uM incubated for 2 weeks in presence of tamoxifen by crystal violet staining based assay. The format is functional, cell-based. Put shortly: as §1
Data set [15] can be described thus: Toxicity in BALB/c mouse xenografted with human MCF7 cells assessed as change in liver weight at 12.5 mg/kg, ip administered every 2 days in presence of 50 mg/kg JQ1. The format is organism-based. Conditions: in vivo, 48 h.
The nature of data set [16]: Toxicity in BALB/c mouse xenografted with human MDA-MB-231 cells assessed as change in kidney weight at 12.5 mg/kg, ip administered every 2 days in presence of 50 mg/kg JQ1. It counts as organism-based. Conditions: in vivo, 48 h. In outline:
as §3

For data set [17], the system named is MDA-MB-231. As to the kind of experiment: Downregulation of CCND1 gene expression in human MDA-MB-231 cells at 10 uM incubated for 6 hrs by RT-qPCR analysis. It counts as functional, cell-based. Put shortly:
as §2

A short description of data set [18]: Toxicity in BALB/c mouse xenografted with human MDA-MB-231 cells assessed as change in lung weight at 12.5 mg/kg, ip administered every 2 days in presence of 50 mg/kg JQ1. The format is organism-based. Conditions: in vivo, 48 h. In outline: as §3
Data set [19] deals with MCF7. As to the kind of experiment: Antitumor activity against human MCF7 cells xenografted in BALB/c nude mouse assessed as reduction in tumor volume at 12.5 mg/kg, ip administered every 2 days in presence of 2.5 mg/kg fulvestrant. The format is functional, organism-based. Put shortly: as §5
Data set [20] has as its system MCF7. The data set can be described thus: Antiproliferative activity against human MCF7 cells at 10 uM incubated for 1 week in presence of fulvestrant by CellTiter 96 Aqueous One Solution based assay. The format is functional, cell-based. As to conditions: time 1.0 weeks. Put shortly:
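Cells seeded at 2 × 10^3/well and treated with peptide (10 μM) alone or combined with JQ1 (5 μM), iJMJD6 (10 μM) or ICI (2.5 μM), as the line states. Viability read by MTS reagent, 1 h at 37 °C, A490. Three biological repeats.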

Data set [21] relates to MCF7. As to the kind of experiment: Inhibition of cell migration in human MCF7 cells at 10 uM incubated for 24 hrs in presence of 5 uM JQ1 by inverted microscopic assay. It counts as functional, cell-based. Put shortly: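 Cells are seeded at 5 × 10^5/well and scratched at 80–90% confluence. They are kept in serum-free medium with peptide (10 μM); partner agents are JQ1 5 μM, iJMJD6 10 μM, or ICI 2.5 μM. Wound area is imaged by inverted microscope at 0 and 12 or 24 h. Wound closure % = (A0−A1)/A0 × 100. Three biological repeats.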

As to `CC[C@H](C)[C@H](NC(=O)[C@H](Cc1ccc(O)cc1)NC(=O)[C@@H]1C[C@@H](O)CN1C(=O)[C@H](C)NC(=O)[C@@H](NC(=O)CCCCCNC(=O)[C@H](CCC(=O)O)NC(=O)CNC(=O)[C@H](CS)NC(=O)[C@H](CCCCN)NC(=O)[C@H](Cc1ccccc1)NC(=O)[C@H](CCCCN)NC(=O)[C@H](CCC(N)=O)NC(=O)[C@H](CC(N)=O)NC(=O)[C@H](CCCNC(=N)N)NC(=O)[C@H](CCCNC(=N)N)NC(=O)[C@H](CCCNC(=N)N)NC(=O)[C@H](CCCNC(=N)N)NC(=O)[C@H](CCC(N)=O)NC(=O)[C@H](CCCNC(=N)N)NC(=O)[C@H](CCCNC(=N)N)NC(=O)[C@H](CCCCN)NC(=O)[C@H](CCCCN)NC(=O)[C@H](CCCNC(=N)N)NC(=O)CNC(=O)[C@@H](N)Cc1ccc(O)cc1)[C@@H](C)CC)C(=O)O` (H-YGRKKRRQRRRRNQKFKCGE[Ahx]IA[Hyp]YI-OH), the inhibition entry in the data set on MDA-MB-231 [1], with MDA-MB-231 [12], in the data set on MCF7 [14] and in the data set on MCF7 [21] was “Active” in each case. The result with MCF7 [2], with MCF7 [13], in the data set on MDA-MB-231 [17], in the data set with MCF7 [19] and in the data set on MCF7 [20] was Active. The “fold change (FC)” value in data set [3] worked out at 0.09; in data set [8], 0.38; in data set [10], 0.53. The Activity entry in [4], in [5], in [6], in data set [7], in [9] and in data set [11] was “Non-Toxic” throughout. For the same compound, the Activity result in data set [15], in data set [16] and in data set [18] was “Non-Toxic” in each case.

On to H-YGRKKRRQRRRRNQKFKCGE-OH, for which the inhibition entry with MDA-MB-231 [1], in the data set with MDA-MB-231 [12], in the data set on MCF7 [14] and in the data set with MCF7 [21] was “Active” in each case. Also, the outcome in the data set with MCF7 [2], with MCF7 [13], with MDA-MB-231 [17], in the data set with MCF7 [19] and in the data set with MCF7 [20] was Active. Also, the “fold change (FC)” value turned out to be 0.11 in [3], 1.04 in [8] and 0.45 in data set [10]. The Activity result in [4], in data set [5], in data set [6], in data set [7], in data set [9] and in data set [11] was “Non-Toxic” each time. Also, the Activity result in data set [15], in [16] and in [18] was “Non-Toxic” throughout.
